Assay results collected from several papers.
Target: Vascular endothelial growth factor receptor 2 (KDR, Homo sapiens, UniProt P35968)

Structure (SMILES) | read-out | mode | method | measurement | value
CC(C)(C)n1nc(-c2ccc3nc(OC4CC4)ccc3c2)c(C(N)=O)c1N | cell-free assay | – | – | IC50 | 0.45 µM
Cc1ccc(C(=O)Nc2ccc(Oc3cc4cnn(C)c4cc3-c3cn[nH]c3)c(F)c2)c(=O)n1-c1ccc(F)cc1 | phosphorylation in cells | inhibitor | AlphaScreen | IC50 | 0.347 µM
C=CC(=O)Nc1cccc(CN2C(=O)N(c3c(Cl)c(OC)cc(OC)c3Cl)Cc3cnc(NCCCCN(CC)CC)nc32)c1 | binding | – | competition with immobilised ligand | Kd | 0.21 µM
Cc1cc(Nc2cc(CN3CCOCC3)c3nc(C)c(Cc4ccc(Cl)cc4F)n3n2)n[nH]1 | enzyme activity | inhibitor | TR-FRET | IC50 | 0.109 µM
CC(C)(C)n1nc(-c2cnc3cc(OC4CC4)ccc3c2)c(C(N)=O)c1N | cell-free assay | – | – | IC50 | 1.09 µM
CNC(=O)c1cc2c(Oc3ccc(NC(=O)C4(C(=O)Nc5ccc(F)cc5)CC4)cc3)ccnc2cc1OC | enzyme activity | inhibitor | radiometric | IC50 | 0.006 µM
CN1CCN(c2ccc(Nc3ncc4cc(C#N)c(=O)n(C5CCCC5)c4n3)cc2)CC1 | enzyme activity | inhibitor | – | IC50 | 0.0568 µM
Cc1cc(Nc2cc3ncccc3c(N[C@@H]3C[C@H]4CC[C@@H](C3)N4CCC#N)n2)n[nH]1 | binding | – | competition with immobilised ligand | Kd | 0.62 µM
